Active and inactive are the calls of the source. The calls are words filed in the database; no cut-off is given here.
Experiments:
Rattus norvegicus [1] = assay: Hypolipidemic activity in Wistar rat assessed as reduction in plasma cholesterol level at 403 umol/kg/day administered through diet for 4 days; assay type: functional; settings: 96 h
Method in brief: (§1)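 Young male Wistar rats, 170-190 g at start, in groups of six, given compound mixed into Purina Lab Chow ad libitum for 4 or 10 days as stated. Daily dose was calculated from food consumption and body weight. Plasma was taken by cardiac puncture at the end and cholesterol measured by automated procedure. Results are % reduction versus a concurrent untreated control group, with Student's t test.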

Rattus norvegicus [2] = assay: Hypolipidemic activity in Wistar rat assessed as reduction in plasma triglyceride level at 403 umol/kg/day administered through diet for 4 days; assay type: functional; settings: 96 h
Rattus norvegicus [3] = assay: Increase in liver weight in Wistar rat at 403 umol/kg/day administered through diet for 4 days; assay type: ADME, organism-based; settings: in vivo, po, 96 h
Rattus norvegicus [4] = assay: Increase in cholesterol level in Wistar rat liver at 403 umol/kg/day administered through diet for 4 days; assay type: ADME, organism-based; settings: in vivo, po, 96 h
Rattus norvegicus [5] = assay: Increase in cholesterol level in Wistar rat liver at 314 umol/kg/day administered through diet for 10 days; assay type: ADME, organism-based; settings: in vivo, po, 240 h
Rattus norvegicus [6] = assay: Increase in cholesterol level in Wistar rat liver at 583 umol/kg/day administered through diet for 10 days; assay type: ADME, organism-based; settings: in vivo, po, 240 h
Rattus norvegicus [7] = assay: Inhibition of fatty acid biosynthesis in Ad Lib fed Wistar rat liver assessed as sodium [1-14C]acetate incorporation at 154 mg/kg/day administered through diet for 7 days measured 1 hr after labeled acetate challenge by liquid scintillation spectrometry (reference value: 27.2 +/- 4.8 x 10^-3 dpm); assay type: functional
Rattus norvegicus [8] = assay: Hypolipidemic activity in Wistar rat assessed as reduction in plasma cholesterol level at 583 umol/kg/day administered through diet for 10 days; assay type: functional; settings: 240 h
Method in brief: (§2)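 Young male Wistar rats (initial weight 170-190 g), groups of six, fed compound mixed into Purina Lab Chow ad libitum for 4 or 10 days; daily dose calculated from food consumption and body weight. Bled by cardiac puncture; plasma cholesterol and triglycerides by automated procedures; percent reduction versus simultaneous untreated controls, Student's t test.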

Rattus norvegicus [9] = assay: Hypolipidemic activity in Wistar rat assessed as reduction in plasma cholesterol level at 314 umol/kg/day administered through diet for 10 days; assay type: functional; settings: 240 h; method in brief: as §1
Rhesus monkey [10] = assay: Hypolipidemic activity in rhesus monkey assessed as reduction in plasma cholesterol level at 92 umol/kg/day administered for 28 days; assay type: functional; settings: Macaca mulatta, 672 h
Rattus norvegicus [11] = assay: Increase in cholesterol level in Wistar rat liver at 154 umol/kg/day administered through diet for 10 days; assay type: ADME, organism-based; settings: in vivo, po, 240 h
Rattus norvegicus [12] = assay: Increase in liver weight in Wistar rat at 583 umol/kg/day administered through diet for 10 days; assay type: ADME, organism-based; settings: in vivo, po, 240 h
Rattus norvegicus [13] = assay: Inhibition of cholesterol synthesis in Wistar rat liver assessed as drug incorporation into cholesterol ester administered for 2 weeks by gas chromatography; assay type: functional, organism-based
Rattus norvegicus [14] = assay: Inhibition of fatty acid synthesis in Wistar rat liver assessed as drug incorporation into phospholipid administered for 2 weeks by gas chromatography; assay type: functional, organism-based
Rattus norvegicus [15] = assay: Hypolipidemic activity in Wistar rat assessed as reduction in plasma triglyceride level at 314 umol/kg/day administered through diet for 10 days; assay type: functional; settings: 240 h
Method in brief: (§3)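 Young male Wistar rats, 170-190 g initial weight, six per group, fed drug mixed thoroughly into Purina Lab Chow ad libitum for the stated days; daily dose calculated from food consumption and body weight. Bled by cardiac puncture at end; plasma cholesterol and triglycerides by automated procedures, expressed as percent reduction versus simultaneous untreated controls; Student's t test.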

Rattus norvegicus [16] = assay: Increase in liver weight in Wistar rat at 154 umol/kg/day administered through diet for 10 days; assay type: ADME, organism-based; settings: in vivo, po, 240 h
Rattus norvegicus [17] = assay: Inhibition of fatty acid biosynthesis in meal fed Wistar rat liver assessed as sodium [1-14C]acetate incorporation at 95 mg/kg/day administered through diet for 7 days measured 1 hr after labeled acetate challenge by liquid scintillation spectrometry (reference value: 182 +/- 22 x 10^-3 dpm); assay type: functional
Rattus norvegicus [18] = assay: Inhibition of cholesterol biosynthesis in Ad Lib fed Wistar rat liver assessed as sodium [1-14C]acetate incorporation at 154 mg/kg/day administered through diet for 7 days measured 1 hr after labeled acetate challenge by liquid scintillation spectrometry (reference value: 12.7 +/- 2.6 x 10^-3 dpm); assay type: functional
Rattus norvegicus [19] = assay: Increase in cholesterol level in Wistar rat liver at 410 umol/kg/day administered through diet for 4 days; assay type: ADME, organism-based; settings: in vivo, po, 96 h
Rattus norvegicus [20] = assay: Hypolipidemic activity in Wistar rat assessed as reduction in plasma cholesterol level at 154 umol/kg/day administered through diet for 10 days; assay type: functional; settings: 240 h; method in brief: as §1
Rattus norvegicus [21] = assay: Hypolipidemic activity in Wistar rat assessed as reduction in plasma triglyceride level at 583 umol/kg/day administered through diet for 10 days; assay type: functional; settings: 240 h
Rattus norvegicus [22] = assay: Hypolipidemic activity in Wistar rat assessed as reduction in plasma cholesterol level at 410 umol/kg/day administered through diet for 4 days; assay type: functional; settings: 96 h; method in brief: as §1
Rhesus monkey [23] = assay: Hypolipidemic activity in rhesus monkey assessed as reduction in plasma cholesterol level at 308 umol/kg/day administered for 28 days; assay type: functional; settings: Macaca mulatta, 672 h
Rattus norvegicus [24] = assay: Inhibition of cholesterol biosynthesis in meal fed Wistar rat liver assessed as sodium [1-14C]acetate incorporation at 95 mg/kg/day administered through diet for 7 days measured 1 hr after labeled acetate challenge by liquid scintillation spectrometry (reference value: 41.3 +/- 3.2 x 10^-3 dpm); assay type: functional
Rattus norvegicus [25] = assay: Hypolipidemic activity in Wistar rat assessed as reduction in plasma triglyceride level at 154 umol/kg/day administered through diet for 10 days; assay type: functional; settings: 240 h; method in brief: as §3
Rattus norvegicus [26] = assay: Increase in liver weight in Wistar rat at 410 umol/kg/day administered through diet for 4 days; assay type: ADME, organism-based; settings: in vivo, po, 96 h
Rattus norvegicus [27] = assay: Hypolipidemic activity in Wistar rat assessed as reduction in plasma triglyceride level at 410 umol/kg/day administered through diet for 4 days; assay type: functional; settings: 96 h
Rattus norvegicus [28] = assay: Increase in liver weight in Wistar rat at 314 umol/kg/day administered through diet for 10 days; assay type: ADME, organism-based; settings: in vivo, po, 240 h
Rattus norvegicus [29] = assay: Inhibition of cholesterol synthesis in Wistar rat liver assessed as drug incorporation into triglycerides administered for 2 weeks by gas chromatography; assay type: functional, organism-based
Rattus norvegicus [30] = assay: Increase in liver weight in Wistar rat at 443 umol/kg/day administered through diet for 4 days; assay type: ADME, organism-based; settings: in vivo, po, 96 h
Rattus norvegicus [31] = assay: Hypolipidemic activity in Wistar rat assessed as reduction in plasma cholesterol level at 443 umol/kg/day administered through diet for 4 days; assay type: functional; settings: 96 h
Method in brief: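 Young male Wistar rats, 170-190 g initial weight, groups of six, given compound mixed thoroughly into Purina Lab Chow ad libitum for 4 or 10 days as stated. Daily dose calculated from food consumption and body weight. Bled by cardiac puncture at end of treatment; plasma cholesterol measured by automated procedure. Expressed as percent reduction versus simultaneous untreated control group; Student's t test.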

Rattus norvegicus [32] = assay: Hypolipidemic activity in Wistar rat assessed as reduction in plasma triglyceride level at 443 umol/kg/day administered through diet for 4 days; assay type: functional; settings: 96 h; method in brief: as §2
Rattus norvegicus [33] = assay: Increase in cholesterol level in Wistar rat liver at 443 umol/kg/day administered through diet for 4 days; assay type: ADME, organism-based; settings: in vivo, po, 96 h
Rattus norvegicus [34] = assay: Increase in cholesterol level in Wistar rat liver at 96 umol/kg/day administered through diet for 10 days; assay type: ADME, organism-based; settings: in vivo, po, 240 h
Rattus norvegicus [35] = assay: Hypolipidemic activity in Wistar rat assessed as reduction in plasma cholesterol level at 358 umol/kg/day administered through diet for 10 days; assay type: functional; settings: 240 h; method in brief: as §1
Rattus norvegicus [36] = assay: Increase in cholesterol level in Wistar rat liver at 193 umol/kg/day administered through diet for 10 days; assay type: ADME, organism-based; settings: in vivo, po, 240 h
Rattus norvegicus [37] = assay: Hypolipidemic activity in Wistar rat assessed as reduction in plasma triglyceride level at 96 umol/kg/day administered through diet for 10 days; assay type: functional; settings: 240 h
Rattus norvegicus [38] = assay: Hypolipidemic activity in Wistar rat assessed as reduction in plasma triglyceride level at 358 umol/kg/day administered through diet for 10 days; assay type: functional; settings: 240 h
Method in brief: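 Young male Wistar rats, 170-190 g at start, six per group, given compound mixed into Purina Lab Chow, fed ad libitum for 4 or 10 days. Daily dose calculated from food consumption and body weight. Rats bled by cardiac puncture at end of treatment. Plasma triglycerides determined by automated procedure. Expressed as percent reduction versus a concurrent untreated control group, Student's t test.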

Rattus norvegicus [39] = assay: Hypolipidemic activity in Wistar rat assessed as reduction in plasma cholesterol level at 193 umol/kg/day administered through diet for 10 days; assay type: functional; settings: 240 h; method in brief: as §1
Rattus norvegicus [40] = assay: Increase in liver weight in Wistar rat at 358 umol/kg/day administered through diet for 10 days; assay type: ADME, organism-based; settings: in vivo, po, 240 h
Rattus norvegicus [41] = assay: Hypolipidemic activity in Wistar rat assessed as reduction in plasma cholesterol level at 96 umol/kg/day administered through diet for 10 days; assay type: functional; settings: 240 h; method in brief: as §3
Rattus norvegicus [42] = assay: Increase in liver weight in Wistar rat at 193 umol/kg/day administered through diet for 10 days; assay type: ADME, organism-based; settings: in vivo, po, 240 h
Rattus norvegicus [43] = assay: Increase in liver weight in Wistar rat at 96 umol/kg/day administered through diet for 10 days; assay type: ADME, organism-based; settings: in vivo, po, 240 h
Rattus norvegicus [44] = assay: Increase in cholesterol level in Wistar rat liver at 358 umol/kg/day administered through diet for 10 days; assay type: ADME, organism-based; settings: in vivo, po, 240 h
Rattus norvegicus [45] = assay: Hypolipidemic activity in Wistar rat assessed as reduction in plasma triglyceride level at 193 umol/kg/day administered through diet for 10 days; assay type: functional; settings: 240 h; method in brief: as §3

CCCCCCCCCCCCCCOc1ccc(C(=O)n2ccnc2)o1
inhibition in vivo at 403 µmol/kg (Rattus norvegicus [1]): 22%
inhibition in vivo at 403 µmol/kg (Rattus norvegicus [2]): 39%
Activity (Rattus norvegicus [3]): 14%
Activity (Rattus norvegicus [4]): 1%

CCCCCCCCCCCCCCOc1ccc(C(=O)O)o1 [TOFA]
Activity (Rattus norvegicus [5]): 0%
Activity (Rattus norvegicus [6]): 0%
Activity (Rattus norvegicus [7]): 22800 dpm
inhibition in vivo at 583 µmol/kg (Rattus norvegicus [8]): 64%
inhibition in vivo at 314 µmol/kg (Rattus norvegicus [9]): 38%
inhibition in vivo at 92 µmol/kg (Rhesus monkey [10]): 10%
Activity (Rattus norvegicus [11]): 5%
Activity (Rattus norvegicus [12]): 33%
inhibition (Rattus norvegicus [13]): inactive
inhibition (Rattus norvegicus [14]): Active
inhibition in vivo at 314 µmol/kg (Rattus norvegicus [15]): 61%
Activity (Rattus norvegicus [16]): 1%
Activity (Rattus norvegicus [17]): 60000 dpm
Activity (Rattus norvegicus [18]): 14900 dpm
Activity (Rattus norvegicus [19]): 12%
inhibition in vivo at 154 µmol/kg (Rattus norvegicus [20]): 12%
inhibition in vivo at 583 µmol/kg (Rattus norvegicus [21]): 92%
inhibition in vivo at 410 µmol/kg (Rattus norvegicus [22]): 40%
inhibition in vivo at 308 µmol/kg (Rhesus monkey [23]): 24%
Activity (Rattus norvegicus [24]): 40800 dpm
inhibition in vivo at 154 µmol/kg (Rattus norvegicus [25]): 27%
Activity (Rattus norvegicus [26]): 6%
inhibition in vivo at 410 µmol/kg (Rattus norvegicus [27]): 75%
Activity (Rattus norvegicus [28]): 15%
inhibition (Rattus norvegicus [29]): inactive

CCCCCCCCCCCCCCOc1ccc(C(=O)OCC)o1
Activity (Rattus norvegicus [30]): 6%
inhibition in vivo at 443 µmol/kg (Rattus norvegicus [31]): 30%
inhibition in vivo at 443 µmol/kg (Rattus norvegicus [32]): 64%
Activity (Rattus norvegicus [33]): 0%

CCCCCCCCCCCCCCOc1ccc(C(=O)CC(=O)OCC)cc1
Activity (Rattus norvegicus [34]): 0%
inhibition in vivo at 358 µmol/kg (Rattus norvegicus [35]): 30%
Activity (Rattus norvegicus [36]): 11%
inhibition in vivo at 96 µmol/kg (Rattus norvegicus [37]): 44%
inhibition in vivo at 358 µmol/kg (Rattus norvegicus [38]): 59%
inhibition in vivo at 193 µmol/kg (Rattus norvegicus [39]): 20%
Activity (Rattus norvegicus [40]): 3%
inhibition in vivo at 96 µmol/kg (Rattus norvegicus [41]): 13%
Activity (Rattus norvegicus [42]): 1%
Activity (Rattus norvegicus [43]): 1%
Activity (Rattus norvegicus [44]): 10%
inhibition in vivo at 193 µmol/kg (Rattus norvegicus [45]): 43%

— ChEMBL document CHEMBL3272012, “5-(Tetradecyloxy)-2-furancarboxylic acid and related hypolipidemic fatty acid-like alkyloxyarylcarboxylic acids” (J Med Chem, 1977)
